Here are results for 27 variants from the RNAGym collection of RNA variant scans (doi:10.1101/gad.245936.114).

Sequences and labels used below:
B1: tRNA (parent)
chain: CUCUCGGUAGCCAAGUUGGUUUAAGGCGCAAGACUUUAAUUUAUCACUACGAAAUCUUGAGAUCGGGCGUUCGACUCGCCCCCGGGAGAUUUUUUCCUCGAGCAA

Fewer inactive variants are shown than the library holds.

In the series the parent is B1. Description: nonsense suppression (GFP-seq) (ratio to wild type); higher = more function; SUP4oc tRNA, yeast GFP reporter sort-seq. The gist of the method:
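Nonsense suppression (GFPSEQ) is the median GFP/RFP ratio of each sorting bin, weighted by the variant's estimated share of cells in that bin and expressed relative to the unmutated parent tRNA. Yeast strains carried genome-integrated variants of an ochre-suppressor tRNA from a library with ~3% random mutations, plus a galactose-driven GFP ochre reporter and RFP, and were grown in raffinose/galactose medium containing 80 mg/L adenine. Cells were sorted into GFP/RFP bins, each bin was Illumina-sequenced (phred ≥30), and variants were kept only with ≥100 reads and ≥30 cells.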
In the case of CUCUCGAUAGCCAAGUUGGCUUAAGGCGCAAGACUUUAAUUUAUCACUACGAAAUCUUGAGAUCGGGCGUUCGACUCGCCCACGGAAACUUUUUUCCUCGAGCAA [G7A U20C C82A G86A G88A A89C], the nonsense suppression is no more than 0.026. On to CUCUCUGUAGCCAAGCCGUUUUAAGGCGCAAGACUUUAAUUUAUCACUACGAAAUCUUGAGAUCGGGCGUUCGACUCGCCCCCGGGAGAUUUUUUCCUCGAGCAA [G6U U16C U17C G19U], for which the nonsense suppression is no more than 0.026. With CUCUCGAUAGCCAAGUUGGUUUAAGGCGCAAGACUUUAAUUUAUCACUACGAAAUCUUGGGAUCGGGCGUUCGACUCGCCCCCGGGAGAUUUUUUCCUCGAGCAA [G7A A60G], the nonsense suppression is 0.053. On to CUCUCGAUAGCCAAGUUGGUUUAAGGCGCAAGACUUUAAUUUAUCACUACGAAAUCUUGAGAUCGGGCGUUCGACUCGCCCCCGGUAGAUUUUUUCCUCGAGCAA [G7A G86U], for which the nonsense suppression is no more than 0.026. In the case of CUCUCGAUAGCCAAGUUGGUUUAAGGCGCAAGACUUUAAUUUAUCACUACGAAAACUUGAGAUCGGGCGUUCGACUCGCCCCCGGGAGAUUUUUUCCUCGAGCAA [G7A U55A], the nonsense suppression is no more than 0.026. Take CUCUCGAUAGCCAAGUUGGUUUAAGGCGCAAGACUUUAAUUUAUCACUACGAAAUCUUAAGAUCGGGCGUGCAACUCGCCCCCAUGAGAUUUUUUCCUCGAGCAA [G7A G59A U71G G73A G84A G85U]: the nonsense suppression was no more than 0.026.

For the variant CUCUCCGUAGCCAAGUUGGUUUAAGGCGCAAGACUUUAAUUUAUCACUACGAAAUCCUGAGAUCAGACGUUCGCCUCCCCCCCGGGAGAUUUUUUCCUCGAGCAA [G6C U57C G65A G67A A74C G78C], the nonsense suppression is no more than 0.026. For CUCUCGAUAGCCAAGUUGGUUUAAGGCGCAAGACUUUAAUUUAUCACUACGAAAUCUUGAGAUCGGGCGUUCGACUCGCCGCCGGGAGAUUUUUUCCUCGAGCAA [G7A C81G], the nonsense suppression is no more than 0.026.

Take CUCUCGAUAGCCAAGUUGGUUUCAGGCGCAAGACUUUAAUUUAUCACUACGAAAUGUUGAGAUCGGGCGUUCGACUCGCCCCCGGGAGAUUUUUUCCUCGAGCAA [G7A A23C C56G]: the nonsense suppression was no more than 0.026. Turning to CUCUCGAUAGCCAAGUUGGUUUAAGGCUCAAGAAUUUAAUUUAUCACUACGAAAUCUUGAGAUCGGGCGUUCGACUCGCCCCCGGGAGAUUUUUUCCUCGAGCAA [G7A G28U C34A], the nonsense suppression was no more than 0.026. Turning to CUCUCGAUAGCCAAGUUGGGUUAAGGCGCAAGAUUUUAAUUUAUCACUACGAAAUCCUGAGAUAGGGCGUUCGACUCGUCCCCGGGACAUUUUUUCCUCGAGCAA [G7A U20G C34U U57C C64A C79U G88C], the nonsense suppression was no more than 0.026. CUCUCCGUAGCCAAGUUGGGUUAAGGCGCAAGACUUUAAUUUAUCACUACGAAAUCUUGAGAUCGGGCGUUCGACUCGCCCCCGGGAGAUUUUUUCCUCGAGCAA [G6C U20G]: the nonsense suppression was no more than 0.026. For the variant CUCUCCGUAGCCAAGUUGGAUUAAGGCGCAAGACUUUAAUUUAUCACUACGAAAUCUUGAGAUCGGGCGUUCGACUCGCCCCCGGGAGAUUUUUUCCUCGAGCAA [G6C U20A], the nonsense suppression is no more than 0.026. Under CUCUCGAUAGCCAAGUUGGUUUAAGGCGCAAGACGUUAAUUUAUCACUACGAAAUCUUAAGAUCGGGCGUUCGACUCGCCCCCGGGAGAUUUUUUCCUCGAGCAA [G7A U35G G59A] stands no more than 0.026; under CUCUCUGUAGCCAAGUCGGUUUAAGGCUCAAGACUUUAAUUUAUCACUACGAAACCUUGAGAUCGGGCUUUCGACUCGCCCCCGGGAUAUUUUUUCCUCGAGCAA [G6U U17C G28U U55C G69U G88U], no more than 0.026. For the variant CUCUCUGUAGCCAAGUUGGUUUAAGGCGCAAGACUUUAAUUUAUCACUACGAAAUCUUGAGAUCGGGCGUUCGACUCGCUCCCGGGAGAUUUUUUCCUCGAGCAA [G6U C80U], the nonsense suppression is no more than 0.026. In the case of CUCUCUGUAGCCAAGUUGGUUUAAGGCGCAAGACUUUAAUUUAUCACUACGAAAUCUUGAGAUCGGGCGCUCGACUCGCCCCCGGGAGAUUUUUUCCUCGAGCAA [G6U U70C], the nonsense suppression is no more than 0.026. Take CUCUCGAUAGCCAAGUUGGGUUAAGGCGCAAGAUUUUAAUUUAUCACUACGAAAUCUUGAGCUCGGGCGUUCGACUCGCCCCCGGGAGAUUUUUUCCUCGAGCAA [G7A U20G C34U A62C]: the nonsense suppression is no more than 0.026.

For the variant CUCUCUGUAGCCAAGGUGGUUUAAGGCGCAAGACUUUAAUUUAUCACUACGAAAUCUUAAGAUCGGGCGUUCGACUCACCCCCGGGAGAUUUUUUCCUCGAGCAA [G6U U16G G59A G78A], the nonsense suppression is no more than 0.026. With CUCUCUGUAGUCUAGUUGGUUUAAGGCGCAAGACUUUAAUUUAUCACUACGAAAUCUUGAGAUCGGGCGUUCGACUCGCCCCCGGGAGAUUUUUUCCUCGAGCAA [G6U C11U A13U], the nonsense suppression is no more than 0.026. As to CUCUCUGUAGCCAAGUUGGUUUAAGGCGCAAGACUUUAAUUUAUCACUACGAAAUCAUGAGAUCGGGCGUUCGACUCGCCCCCGGGAGAUUUUUUCCUCGAGCAA [G6U U57A], the nonsense suppression was no more than 0.026. CUCUCUGUUGCCAAGUUGGUUUAAGGCGCAAGACUUUAAUUUAUCACUACGAAAUCUUGAGAUCGGGCGUUCGACUCGCCCCCGGGAGAUUUUUUCCUCGAGCAA [G6U A9U]: the nonsense suppression is 0.0343. Regarding CUCUCUGUAGCCAAGUUGGAUUAAGGCGCAAGACUUUAAUUUAUCACUACGAAAUCUUGAGAUCGGGCGUUCGACUCGCCCCGGGGAGAUUUUUUCCUCGAGCAA [G6U U20A C83G], the nonsense suppression amounted to 0.186.

For the variant CUCUCGAUAGCCAAGUUGGUUUAAGGCGCAAGACUUUAAUUUAUCACUACGAACUCUUGAGAUCGGUCGUUCGACUCGCCCCCGGGAGAUUUUUUCCUCGAGCAA [G7A A54C G67U], the nonsense suppression was no more than 0.026. For the variant CUCUCGAUAGCCAAGUUGGUUUAAGGCGCUAGACUUUAAUUUAUCACUACGAAAUCUUGAGAUCGGGCGUUCGACUCGCCCCCGGGAGAUUUUUUCCUCGAGCAA [G7A A30U], the nonsense suppression is 0.0309.

With CUCUCCGUAGCCAAGUUGGUUUAAGGCGCAAGACGUUAAUUUAUCACUACGAAAUCUUGAGAUCGGGCGUUCGACUCGCCCCCGGGAGAUUUUUUCCUCGAGCAA [G6C U35G], the nonsense suppression was no more than 0.026.

Consider CUCUCUGUAGCCAAGUUGGUUUAAGGCGCAAGACUUUAAUUUAUCACUACGAAAUCUUGAGACCGGGCGUUCGACUCGCCCCCGGGAGAUUUUUUCCUCGAGCAA [G6U U63C], for which the nonsense suppression was no more than 0.026.
